Calls of active or inactive are those of the source. The rule behind the calls is not given here.
Key:
THP-1 [1] = assay: Upregulation of HDAC4 mRNA expression in human THP1 cells at 100 uM after 24 hrs by RT-PCR method; type: functional, cell-based
Summary of the method: (§1)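 THP-1 cells in RPMI 1640 with 10% heat-inactivated FCS, 37 °C, 5% CO2. Seeded 2.0 × 10^6 cells per 3.5 cm dish and treated 24 h, at 1 mM for the 1 mM lines and 100 μM for the 100 μM lines. RNA extracted in TRIzol, then real-time RT-PCR normalized to 18S rRNA. Means ± SD of three independent experiments; ANOVA with Bonferroni post hoc.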

[2] = target: Histone deacetylase 1 (Homo sapiens) (UniProt Q13547); assay: Upregulation of HDAC1 inhibition-mediated histone H4 acetylation-induced extracellular SOD expression in human THP1 cells at 100 uM after 12 hrs by chromatin immunoprecipitation method; type: cell-based
Summary of the method: (§2)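 THP-1 cells (5 × 10^6) treated 12 h, at 1 mM or 100 μM per line. Cross-linked with formaldehyde 5 min at room temperature and chromatin sonicated to 150–800 bp. Immunoprecipitated overnight on protein G beads and washed in RIPA I/II and TE. Eluted with RNase A and proteinase K. EC-SOD promoter binding expressed as % of input.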

THP-1 [3] = assay: Downregulation of HDAC5 mRNA expression in human THP1 cells at 100 uM after 24 hrs by RT-PCR method; type: functional, cell-based; summary of the method: as §1
Homo sapiens [4] = species on record: Homo sapiens; assay: Upregulation of HDAC1 inhibition/ERK signalling activation-mediated extracellular SOD mRNA expression in human THP1 cells at 100 uM after 24 hrs in presence of ERK inhibitor U0126 by RT-PCR method; type: cell-based
Summary of the method: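 THP-1 cells pretreated 30 min with 5 μM U0126, then exposed to compound at 100 μM for 24 h. EC-SOD mRNA measured by real-time RT-PCR normalized to 18S rRNA.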

Homo sapiens [5] = species on record: Homo sapiens; assay: Upregulation of HDAC1 inhibition/ERK signalling activation-mediated extracellular SOD mRNA expression in human THP1 cells at 100 uM by RT-PCR method; type: cell-based; details: TDE = time-dependent effect
Summary of the method: (§3)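 THP-1 cells treated 24 h at the indicated concentrations, or at 100 μM for the indicated times. EC-SOD mRNA measured by real-time RT-PCR normalized to 18S rRNA. Means ± SD of three independent experiments.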

THP-1 [6] = assay: Upregulation of HDAC10 mRNA expression in human THP1 cells at 100 uM after 24 hrs by RT-PCR method; type: functional, cell-based; summary of the method: as §1
THP-1 [7] = assay: Cytotoxicity against human THP1 cells assessed as reduction in cell viability at 100 uM after 24 hrs by MTT assay; type: cell-based; details: thp-1, 24 h
Summary of the method: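 THP-1 cells treated 24 h in 24-well plates; medium replaced with 10% FCS-RPMI 1640 containing 0.5 mg/mL MTT, 2 h at 37 °C, 5% CO2. Formazan dissolved in 2-propanol with 0.04 N HCl, read at 595 nm (reference 655 nm). Mean ± SD, n = 3.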

[8] = target: Histone deacetylase 1 (Homo sapiens) (UniProt Q13547); assay: Inhibition of HDAC1 in human THP1 cells assessed as increase in histone H3 acetylation level at 50 uM after 12 hrs by Western blot analysis relative to control; type: cell-based
Summary of the method: (§4)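 THP-1 cells treated 12 h at the indicated concentrations. Acetylated histone H3 and H4 detected by Western blot (20 μg protein, 12% SDS-PAGE, PVDF, primary antibodies 1:1000). Histone loading checked by Coomassie staining.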

[9] = target: Histone deacetylase 1 (Homo sapiens) (UniProt Q13547); assay: Inhibition of HDAC1 in human THP1 cells assessed as increase in histone H4 acetylation level at 100 uM after 12 hrs by Western blot analysis relative to control; type: cell-based; summary of the method: as §4
Homo sapiens [10] = species on record: Homo sapiens; assay: Upregulation of HDAC1 inhibition/ERK signalling activation-mediated extracellular SOD protein expression in human THP1 cells at 100 uM incubated for 24 hrs by ELISA; type: cell-based
Summary of the method: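 THP-1 cells treated 24 h at 100 μM and collected in PBS. Cellular EC-SOD protein content measured by ELISA. Means ± SD of three independent experiments.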

[11] = target: Histone deacetylase 1 (Homo sapiens) (UniProt Q13547); assay: Upregulation of HDAC1 inhibition-mediated histone H3 acetylation-induced extracellular SOD expression in human THP1 cells at 100 uM after 12 hrs by chromatin immunoprecipitation method; type: cell-based; summary of the method: as §2
[12] = target: Histone deacetylase 1 (Homo sapiens) (UniProt Q13547); assay: Inhibition of HDAC1 in human THP1 cells assessed as increase in histone H3 acetylation level at 100 uM after 12 hrs by Western blot analysis relative to control; type: cell-based; summary of the method: as §4
THP-1 [13] = assay: Downregulation of HDAC6 mRNA expression in human THP1 cells at 100 uM after 24 hrs by RT-PCR method; type: functional, cell-based; summary of the method: as §1
[14] = target: Histone deacetylase 1 (Homo sapiens) (UniProt Q13547); assay: Inhibition of recombinant HDAC1 catalytic domain (unknown origin) using HDAC substrate at 100 uM preincubated for 1 hr followed by substrate addition measured after 30 mins by fluorescence assay relative to control
Summary of the method: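 Recombinant HDAC1 in assay buffer exposed to compound at 100 μM for 1 h. Fluorogenic HDAC substrate then added, 30 min at 37 °C in the dark. Developer added, 15 min at room temperature. Fluorescence read at ex 365 nm, em 410–460 nm, relative to untreated.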

THP-1 [15] = assay: Downregulation of HDAC2 mRNA expression in human THP1 cells at 100 uM after 24 hrs by RT-PCR method; type: functional, cell-based; summary of the method: as §1
Homo sapiens [16] = species on record: Homo sapiens; assay: Induction of ERK phosphorylation in human THP1 cells at 50 to 100 uM incubated for 3 hrs by Western blot analysis; type: cell-based
Summary of the method: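 THP-1 cells treated 3 h at the indicated concentrations. Whole-cell extracts, 20 μg protein, run on 12% SDS-PAGE and transferred to PVDF. Blocked in 1% BSA/PBS. Probed with anti-phospho-ERK and anti-ERK (1:1000), then biotin-conjugated secondary (1:1000).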

[17] = target: Histone deacetylase 1 (Homo sapiens) (UniProt Q13547); assay: Inhibition of HDAC1 in human THP1 cells assessed as increase in histone H4 acetylation level at 50 uM after 12 hrs by Western blot analysis relative to control; type: cell-based; summary of the method: as §4
THP-1 [18] = assay: Downregulation of HDAC1 mRNA expression in human THP1 cells at 100 uM after 24 hrs by RT-PCR method; type: functional, cell-based; summary of the method: as §1
Homo sapiens [19] = species on record: Homo sapiens; assay: Upregulation of HDAC1 inhibition/ERK signalling activation-mediated extracellular SOD mRNA expression in human THP1 cells at 1 to 10 uM incubated for 24 hrs by RT-PCR method; type: cell-based; summary of the method: as §3

Sequence of Histone deacetylase 1 (Homo sapiens) (Q13547 whole entry, the tested form may be a part): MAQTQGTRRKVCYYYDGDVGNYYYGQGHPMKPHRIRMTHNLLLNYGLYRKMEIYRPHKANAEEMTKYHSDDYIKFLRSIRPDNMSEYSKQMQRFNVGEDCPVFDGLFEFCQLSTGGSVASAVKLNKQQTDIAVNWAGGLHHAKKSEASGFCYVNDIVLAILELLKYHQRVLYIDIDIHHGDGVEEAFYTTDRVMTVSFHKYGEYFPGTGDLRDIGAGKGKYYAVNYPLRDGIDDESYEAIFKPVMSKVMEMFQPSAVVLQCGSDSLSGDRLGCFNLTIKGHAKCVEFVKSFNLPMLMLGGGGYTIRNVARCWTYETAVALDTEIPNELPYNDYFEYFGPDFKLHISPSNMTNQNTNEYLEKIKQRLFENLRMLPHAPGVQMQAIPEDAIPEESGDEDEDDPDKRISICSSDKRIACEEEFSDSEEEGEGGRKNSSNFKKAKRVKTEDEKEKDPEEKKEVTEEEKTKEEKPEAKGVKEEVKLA

CCCCCCC(/C=C/C(=O)OCC)OO (centres undefined)
Activity (THP-1 [1]): Active | Activity [2]: Active | Activity (THP-1 [3]): Active | Activity (Homo sapiens [4]): inactive | Activity (Homo sapiens [5]): Tde | Activity (THP-1 [6]): Active | Activity (THP-1 [7]): Non-Toxic | fold change (FC) [8]: 1.82 | fold change (FC) [9]: 3.77 | Activity (Homo sapiens [10]): Active | Activity [11]: Active | fold change (FC) [12]: 4.27 | Activity (THP-1 [13]): Active | inhibition [14]: 50% | Activity (THP-1 [15]): Active | Activity (Homo sapiens [16]): Active | fold change (FC) [17]: 3.32 | Activity (THP-1 [18]): Active | Activity (Homo sapiens [19]): inactive
